Compound activity deposited in PubChem by several laboratories.
PP1 counter: PP1-alpha phosphatase inhibitors, primary screen, counter-screen for PP5 inhibitor project, biochemical, fluorescence, OMFP substrate, single point; inhibition, % at 6.7 µM; Serine/threonine-protein phosphatase PP1-alpha catalytic subunit (Homo sapiens), P62136; 0.9% of 320,000 active; purified PP1alpha; AID 2235, 2010;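 active = inhibition above the mean inhibition of all tested compounds plus 3 SD, computed separately for each screening campaign, cut at about 15% in these data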
PP5 inh: PP5 phosphatase inhibitors, primary screen, biochemical, fluorescence; Serine/threonine-protein phosphatase 5 (Homo sapiens), P53041; purified PP5c, OMFP substrate fluorescence; inhibition, % at 6.7 µM; 0.18% of 320,000 active; AID 1987, 2009;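 active = inhibition above the campaign's mean inhibition across all tested compounds plus 3 SD, cut at about 9.5% in these data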;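 also: 0% = DMSO only and 100% = 100 µM cantharidin control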
Target sequence (P53041 whole entry, looked up): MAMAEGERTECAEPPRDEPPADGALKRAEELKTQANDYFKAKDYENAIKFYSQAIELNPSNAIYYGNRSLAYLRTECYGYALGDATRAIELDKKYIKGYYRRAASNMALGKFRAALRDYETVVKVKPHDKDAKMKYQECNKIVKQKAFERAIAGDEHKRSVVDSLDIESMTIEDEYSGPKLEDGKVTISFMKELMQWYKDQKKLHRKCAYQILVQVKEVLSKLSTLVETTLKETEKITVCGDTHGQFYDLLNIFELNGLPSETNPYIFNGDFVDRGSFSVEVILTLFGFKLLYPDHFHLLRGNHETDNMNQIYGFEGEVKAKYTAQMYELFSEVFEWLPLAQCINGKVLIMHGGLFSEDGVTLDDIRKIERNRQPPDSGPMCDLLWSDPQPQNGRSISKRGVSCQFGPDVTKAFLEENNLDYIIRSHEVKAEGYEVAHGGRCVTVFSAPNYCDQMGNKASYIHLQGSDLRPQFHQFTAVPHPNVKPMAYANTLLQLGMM
Myeloid diff MLP: induction of myeloid progenitor differentiation, primary screen, cell-based, flow cytometry, MLPCN library. ER-HoxA9 myeloid progenitors, lysozyme-GFP differentiation. calls only at 10 µM. 1% of 360,000 active. AID 624256, 2012;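 active = normalized GFP-positive differentiation at or above the plate's own cutoff, the solvent-only control mean plus 3 SD; inconclusive = no clear call, values can overlap the other calls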;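 also: cells exposed to compound for four days before flow analysis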
NadD block: inhibitors of S. aureus NadD, primary screen, biochemical, colorimetric, uHTS; Nicotinate-nucleotide adenylyltransferase NadD (Staphylococcus aureus N315); purified NadD enzyme, colorimetric absorbance read-out; 0.78% of 360,000 active; inhibition, % at 20 µM; in the data active = inhibition above about 26%
Fh CTSL1 inh: Fasciola hepatica cathepsin L1 inhibitors, primary screen, counter-screen for PFM18AAP inhibitor project, biochemical, QFRET, fluorogenic peptide substrate; recombinant F. hepatica cathepsin L1, Z-Leu-Arg-MCA fluorescence; inhibition, % at 5.96 µM; 0.49% of 300,000 active;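 active = inhibition above the mean of all tested compounds plus 3 SD, set per screening campaign, cut at about 17% in these data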;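 also: 0% = plate median of test compound wells and 100% = 1 µM Z-Phe-Ala-diazomethylketone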
HCV core dimer: inhibitors of HCV core protein dimerization, primary screen, biochemical, TR-FRET, high-throughput; TR-FRET GST/Flag-core106 dimerization, 1536-well; inhibition, % at 5 µM; 0.33% of 300,000 active; AID 1899, 2009;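 active = inhibition above the mean of all tested compounds plus 3 SD, set per screening campaign, cut at about 45% in these data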
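Material: GST/Flag-tagged HCV core106 proteins. Incubation: 4 h, 22.5 °C incubation. Read-out basis: inhibition (%) from 671 over 617 nm ratio. Measured by: TR-FRET, excitation 340 nm, emission 617 and 671 nm.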
PP1 inh confirm: PP1 phosphatase inhibitors, confirmation, biochemical, fluorescence, OMFP substrate, triplicate. shares compounds with PP1 counter. purified PP1alpha. inhibition, % at 6.7 µM. 52% of 1,900 active. AID 2358, 2010;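 active = mean PP1 inhibition above a set limit taken from the earlier primary screen, cut at about 15% in these data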
PP5 counter: PP5 phosphatase inhibition by PP1 hits, confirmation, counter-screen for PP1 inhibitor project, biochemical, fluorescence, triplicate; shares compounds with PP1 counter; inhibition, % at 6.7 µM; 4% of 1,900 active; AID 2360, 2010; purified PP5c, OMFP fluorescence;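 active = mean PP5 inhibition over triplicate wells above about 9.5% taken from the earlier PP1 screen, limit read from the data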
* marks the source's active call; other numbers are inactive results; i = inactive; ? = inconclusive; . = not tested or not shown; + = active, no number; ! = a repeat was not active. In the library only some 3.1% were active in any assay of this set; here they are far more common.

SMILES	PP1 counter	PP5 inh	Myeloid diff MLP	NadD block	Fh CTSL1 inh	HCV core dimer	PP1 inh confirm	PP5 counter
COc1cc(/C=C2\C(=N)N3N=C(S(C)(=O)=O)SC3=NC2=O)cc(OC)c1OCCOc1ccccc1C	30*	8	i	26*	3	23	11	-1
NC(=O)CC(NC(=O)c1ccc(Br)cc1)c1ccc(N2CCN(c3ccc(F)cc3)CC2)c([N+](=O)[O-])c1 (stereo not given)	21*	-3	i	-2	-2	6	14	0
CCOc1ccccc1NC(=O)CN1C(=O)NC(Cc2c[nH]c3ccccc23)C1=O (stereo not given)	1	0	i	-5	.	.	.	.
CCCCCCSc1cc(-c2nc3cc(C)ccn3c2NCCCC)ccc1OC	26*	5	+!	0	2	-8	7	-2
CN(CC(=O)Nc1ccccc1N1CCCC1)S(=O)(=O)c1ccc(F)cc1	74*	1	i	-3	0	-1	-20	-3
CCN(CCCNC(=O)CNC(=O)c1nn(-c2ccc(OC)c(OC)c2)c(=O)c2ccccc12)c1ccccc1	-2	2	i	-10	5	4	.	.
Cc1ccc(-n2nc3ccc(NC(=O)/C=C/c4ccco4)cc3n2)cc1	19*	0	?	16	1	46	9	-2
COc1ccc(-c2cccc(-c3cc(=O)oc4cc(OC)cc(OC)c34)c2)cc1	.	.	?	-1	.	.	.	.
NC(=O)c1nc(-c2ccccc2)c(-c2ccccc2)[nH]c1=O	20*	0	i	-5	-1	2	16*	-4
CCOC(=O)c1sc(N2C(=O)C(O)=C(C(=O)c3ccco3)C2c2cccc([N+](=O)[O-])c2)nc1C (stereo not given)	39*	2	i	14	2	17	45*	5
Cc1cc(Br)c(OCc2ccc(C(=O)N/N=C/c3ccc[nH]3)cc2)c(Br)c1	9	6	?	18	.	.	.	.
CCc1ccc(N=Nc2ccc(O)c3[nH]cnc23)cc1	21*	0	+	7	.	.	10	-1
CC(=O)NC(c1ccc(C)cc1)c1cc([N+](=O)[O-])c2cccnc2c1O (stereo not given)	19*	6	i	9	2	-12	21*	3
CC(C)(C)c1ccccc1NC(=O)N1CCNC(=O)C1CC(=O)Nc1ccc(F)cc1 (stereo not given)	-6	3	i	2	2	-5	.	.
NC(=O)c1ccc(NS(=O)(=O)c2ccc(S(=O)(=O)N3CCCC3)cc2)cc1	.	.	i	2	.	.	.	.
Cc1ccc(Nc2c(-c3ccccn3)nc3cccc(C)n23)cc1	40*	4	i	-1	12	-2	50*	4
O=C1CCc2cc(S(=O)(=O)N3CCN(C(=O)c4ccco4)CC3)ccc2N1	71*	5	i	-6	-1	-2	-2	-4
Cc1cc(NC(=O)C(C)SCC(=O)OC(C)C(=O)Nc2ccc(F)cc2Cl)no1 (stereo not given)	-5	-1	i	-6	-5	-3	.	.
Oc1c(C(Nc2ccccn2)c2ccccn2)ccc2cccnc12 (stereo not given)	72*	6	?	29	-4	-4	76*	0
CN(C(=O)c1cccc(NC(=O)Cc2cccc(NC(=O)C3CCCN(C(=O)c4ccccc4)C3)c2)c1)C1CC1 (stereo not given)	.	.	i	1	.	.	.	.
Cc1ccc(-n2c(=O)cc(NCc3cccnc3)[nH]c2=O)cc1	25*	2	i	-4	0	-1	-4	-5
Cc1cc(C)c(C#N)c(N2CCN(C(=O)C3COc4ccccc4O3)CC2)n1 (stereo not given)	-1	1	i	3	.	.	.	.
Cc1ccc(Cl)cc1NC(=O)C1C2CCC(O2)C1C(=O)O (stereo not given)	52*	56*	i	-7	-2	-5	10	16*
Cc1cc(C)n2c(SC(C)C(=O)NC3(C#N)CCCCC3)nnc2n1 (stereo not given)	-5	3	i	0	.	.	.	.
O=C(NCc1ccc(Cl)cc1)C1CCN(S(=O)(=O)c2ccc(N3CCCC3=O)cc2)CC1	-2	-1	i	-4	1	-3	.	.
SMILES	PP1 counter	PP5 inh	Myeloid diff MLP	NadD block	Fh CTSL1 inh	HCV core dimer	PP1 inh confirm	PP5 counter
CCC(C)(C)c1ccc(OCCCC[n+]2cccc(C)c2C)c(C(C)(C)CC)c1	20*	2	?	7	1	3	-3	1
Cc1ccc(/C=N/NC(=O)c2ccc(NC(=O)c3ccc(Cl)cc3)cc2)o1	3	1	i	7	-2	9	.	.
CCN(CC(=O)NCc1cccs1)C(=O)/C=C/c1cc(Br)ccc1OC(F)F	-3	1	i	-12	.	.	.	.
COc1ccc(CNC(=O)c2cn(Cc3ccc(S(=O)(=O)N(C)C)cc3)c(=O)s2)cc1	.	.	i	-4	.	.	.	.
O=C(O)C1C2CCC(O2)C1C(=O)Nc1cccc(F)c1 (stereo not given)	55*	52*	.	.	-2	-5	10	17*
CCOC(=O)c1sc(N2C(=O)C(O)=C(C(=O)c3ccco3)C2c2cccc(Cl)c2)nc1C (stereo not given)	27*	2	i	13	4	-19	17*	-1
O=C(N/N=C/c1cc([N+](=O)[O-])ccc1O)c1cccc2cc[nH]c12	29*	1	.	-3	-1	-5	20*	-4
CCc1ccc(Nc2n[n+](-c3ccccc3)c(-c3ccc(OC)c(Br)c3)s2)cc1	20*	4	i	6	-2	-56	13	7
CCOC(=O)c1cc(NC(=O)C2C3C=CC(O3)C2C(=O)O)cc(C(=O)OCC)c1 (stereo not given)	17*	23*	i	-3	3	6	0	1
COc1ccc(S(=O)(=O)Nc2ccc(C)cn2)cc1	-1	2	i	-1	9	-5	.	.
